CHO-K1 Ca PAM: nonselective activator or artifact in parental CHO-K1 calcium assay | 360,000 tested, 0.02% active | ATP EC20, Fluo-8 calcium fluorescence; 0% at ATP EC20, 100% at ATP max | activation, % at 3 µM | AID 602247;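 active = activation above the run cutoff, the mean activation of all test compounds plus 3 SD, cut at about 40% in these data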;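 also: peak over basal fluorescence ratio in a 140 s read after ATP addition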
M1 ag parental: nonselective activator or artifact in parental CHO-K1 cells. Fluo-8 calcium fluorescence; scaled to maximal ATP response, vehicle zero. 360,000 tested, 0.48% active. AID 602248. activation, % at 3 µM; in the data active = activation above about 15%;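 also: untransfected CHO-K1 host cells lacking M1 receptor as counterscreen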
OX1R antag-1: antagonists of human orexin 1 receptor (OX1R); O43613; OX1R-expressing cells, FRET antagonist read-out; inhibition, % at 6.6 µM; AID 485270; 330,000 tested, 1.8% active; in the data active = inhibition mostly above about 38%, no sharp cut-off; inactive = mostly below about 40%;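 also: 0% = agonist challenge alone and 100% = reference antagonist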
Target sequence (O43613 whole entry, looked up): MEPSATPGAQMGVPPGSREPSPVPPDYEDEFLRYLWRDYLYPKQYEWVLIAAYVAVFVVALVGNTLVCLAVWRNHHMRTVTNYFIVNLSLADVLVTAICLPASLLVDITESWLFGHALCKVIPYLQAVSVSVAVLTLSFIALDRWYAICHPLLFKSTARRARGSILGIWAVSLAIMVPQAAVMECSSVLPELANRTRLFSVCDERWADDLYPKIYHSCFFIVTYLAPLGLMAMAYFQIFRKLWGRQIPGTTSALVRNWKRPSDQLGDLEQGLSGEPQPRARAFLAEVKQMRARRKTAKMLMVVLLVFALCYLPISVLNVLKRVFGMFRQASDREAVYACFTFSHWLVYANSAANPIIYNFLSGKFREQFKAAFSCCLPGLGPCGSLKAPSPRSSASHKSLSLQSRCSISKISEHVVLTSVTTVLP
CHO parental Ca: counter-screen for OX1R antagonists: effect in parental CHO cells; parental CHO-K1, ATP-induced calcium, Fluo-8 fluorescence; inhibition, % at 5.6 µM; 330,000 tested, 0.63% active; AID 463079;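 active = inhibition above that plate's mean sample inhibition plus 3 SD, cut at about 26% in these data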;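 also: 0% = ATP-challenged DMSO wells and 100% = DMSO wells without ATP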
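Material: Parental CHO cells | Reagent: ATP | Compound dosing: Single nominal dose of 5.6 µM per compound | Detection: Intracellular calcium via Fluo-8 no-wash fluorescent dye | Read-out: % inhibition of ATP-induced calcium mobilization | Benchmarks: Low control ATP plus DMSO, high control DMSO only | Replicates: Singlicate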
OX1R antag-2: human HCRTR1 antagonism; CHO/OX1R cells, Fluo-8 calcium fluorescence, orexin A; O43613; 330,000 tested, 0.43% active; inhibition, % at 5 µM;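 active = inhibition above its plate's threshold, mean inhibition of all tested compounds on the plate plus 3 SD, cut at about 37% in these data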;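 also: 0% = orexin A challenge wells and 100% = SB-334867-A antagonist wells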
CHO-K1 Ca antag: counter-screen for M1 antagonists: effect in parental CHO-K1 cells; ATP-induced calcium, Fluo-8 fluorescence; inhibition, % at 3 µM; 360,000 tested, 0.6% active;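 active = inhibition above a per-plate cutoff, the plate's mean sample inhibition plus 3 SD, cut at about 24% in these data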;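 also: 0% = DMSO plus EC80 ATP and 100% = DMSO alone without ATP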
OX1R HTRF conf: confirmation of human orexin 1 receptor antagonists, HTRF format; inhibition, % at 6.6 µM; OX1R-expressing cells, HTRF antagonist assay; 1,800 tested, 49% active; shares compounds with OX1R antag-1; in the data active = inhibition above about 55%;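 also: CHO cells expressing OX1R stimulated with orexin A at about EC80; 0% = agonist challenge alone and 100% = reference antagonist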
CHO-K1 HTRF cnt: counter-screen: parental CHO-K1 HTRF response. inhibition, % at 6.6 µM. AID 493232. 1,800 tested, 48% active. parental CHO-K1 cells, HTRF counterscreen. shares compounds with OX1R antag-1; in the data active = inhibition above about 17%;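 also: 0% = agonist challenge with vehicle and 100% = vehicle alone without agonist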
An asterisk follows results filed as active; / = not tested or not shown. Only some compounds are listed: those with a hit (about 2.9% of all), similar ones and a draw of the others.

SMILES	CHO-K1 Ca PAM	M1 ag parental	OX1R antag-1	CHO parental Ca	OX1R antag-2	CHO-K1 Ca antag	OX1R HTRF conf	CHO-K1 HTRF cnt
CCN1C[C@@H]2[C@@H]3C(=O)N(C)C(=O)[C@@H]3[C@](C)(C1=O)N2C(=O)c1ccc(Br)cc1	-1	0	/	/	/	1	/	/
Cc1ccc(C(=O)/C=C2\NCC(C)NC2=O)cc1 (stereo not drawn)	-7	0	78*	-14	-17	16	40	18*
CCOC(=O)CN1C(=O)N[C@@H](c2ccco2)C(C(=O)OC)=C1C	-9	0	2	-5	5	1	/	/
Cc1ccc2c(c1)[C@H]1[C@H](CO2)[C@H](c2ccccc2)[C@]2(C)C(=O)N(Cc3ccc(F)cc3)CC(=O)N12	-8	4	11	-16	34	2	/	/
CCOc1ccc(CC(=O)Nc2sc(Cc3ccccc3)cc2C(N)=O)cc1OCC	10	0	79*	-17	14	-15	88*	2
Cc1cccn2c(=O)c3cc(C#N)c(=O)n(-c4c(C)n(C)n(-c5ccccc5)c4=O)c3nc12	16	0	147*	3	-19	-10	53	55*
S=C(NCc1ccccc1Cl)Nc1ccccc1Cl	3	2	27	0	-13	-15	/	/
CCN(CC)CCNC(=O)C(=O)NCC1OCCN1S(=O)(=O)c1ccc(Cl)cc1 (stereo not drawn)	-20	1	5	1	2	-2	/	/
CCCn1nc([N+](=O)[O-])c(C(C#N)c2nc3ccccc3o2)c(Cl)c1=O (stereo not drawn)	12	3	87*	-15	-1	-7	46	22*
Cc1ccc(NC(=O)COC(=O)Cc2c[nH]c3ccccc23)cc1F	-1	2	/	/	/	4	/	/
NC(=O)c1ccsc1NC(=O)COC(=O)Cc1c[nH]c2ccccc12	-18	13	23	7	2	20	/	/
O=C(Cc1ccccc1Cl)Nc1cc(S(=O)(=O)N2CCOCC2)ccc1N1CCOCC1	8	0	3	-18	-25	10	/	/
COCCN1Cc2cccc(C(=O)Nc3cccc(-c4nc5ccccc5[nH]4)c3)c2C1=O	13	4	86*	-14	-3	1	60*	3
Cc1nc(SCc2nc3ccc(Cl)cc3[nH]2)c2oc3ccccc3c2n1	22	1	28	-14	1	-12	/	/
Cc1cc(Cl)ccc1NC(=O)COC(=O)CCNS(=O)(=O)c1ccccc1	16	5	14	-10	-21	-11	/	/
CCN1C(=O)/C(=C2/SC(C)=C(C)N2CC)SC1=S	-8	0	96*	-16	11	19	84*	7
O=C(Nc1cccnc1)c1cnc2ccccc2n1	0	1	109*	-1	-7	-2	43	45*
Oc1ccc2ccccc2c1N=Nc1ccccn1	8	0	86*	12	29	-2	47	29*
Cc1cc(C=C2C(=O)c3ccccc3C2=O)c(C)n1C	23	1	92*	-8	10	-5	38	14
O=C(Nc1ccc2nc(-c3ccc(Br)o3)[nH]c2c1)c1cccs1	20	4	83*	-27	-23	-22	42	3
Cc1cc2c(ccc3c2no[n+]3[O-])nn1	8	1	166*	-6	-10	-6	51	76*
Cc1ccc2nc3ccc(N4CCN(C)CC4)nn3c(=O)c2c1	-2	0	77*	-13	-11	3	36	25*
COc1ccc(NC(=O)c2ccc(NCC3CCCO3)c([N+](=O)[O-])c2)cc1 (stereo not drawn)	-12	0	77*	0	5	7	29	18*
CCn1c2ccccc2c2cc(NC(=O)c3ccccc3[N+](=O)[O-])ccc21	6	0	24	-2	8	0	/	/
CN(CCO)c1cc(N2CCC3(CC2)OCCO3)c2nonc2c1[N+](=O)[O-]	15	0	129*	7	-4	3	60*	56*
SMILES	CHO-K1 Ca PAM	M1 ag parental	OX1R antag-1	CHO parental Ca	OX1R antag-2	CHO-K1 Ca antag	OX1R HTRF conf	CHO-K1 HTRF cnt
COc1ccc(NC(=O)c2cc3ccc(O)cc3o/c2=N\O)cc1	-16	1	85*	-2	9	13	76*	9
COc1cccc(/C=N/NC(=O)c2ccc(-n3cnnn3)cc2)c1	-16	0	/	/	/	15	/	/
COc1cc2c(cc1OC)-c1cc3ccc4c(c3c[n+]1CC2)OCO4	-2	0	79*	-6	0	-9	54	75*
N/C(=N\OC(=O)c1ccc(Cl)c([N+](=O)[O-])c1)c1ccccn1	9	0	114*	11	3	6	51	58*
CC(C)c1ccc(NS(=O)(=O)c2ccc(-n3cccn3)cc2)cc1	-9	6	25	-14	-33	-13	/	/
COC(=O)c1sccc1NC(=O)c1ccc(OC)cc1	21	1	89*	-14	4	-7	68*	5
Nc1nc(SCC(=O)Nc2ccc([N+](=O)[O-])cc2)[nH]c(=O)c1NC(=O)c1ccc(Br)o1	-11	0	16	5	-11	6	/	/
Cc1nc(C)n(CC(C)C(=O)N2CCN(S(=O)(=O)c3ccccc3)CC2)n1 (stereo not drawn)	4	1	6	-6	-1	-17	/	/
COCCn1c(C)cc(C(=O)COC(=O)c2ccc([N+](=O)[O-])o2)c1C	10	0	31	1	-10	-17	/	/
COCCCn1cnc2oc3nc4ccccc4nc3c2c1=O	11	0	85*	-4	-3	-12	67*	107*
CC(=O)Nc1ccc(NS(=O)(=O)c2ccc(-c3cnc(C4CC4)o3)cc2)cc1	11	1	15	4	-15	4	/	/
C=C(C(=O)Oc1ccccc1C(C)(C)C)c1ccccc1	/	/	10	-23	-16	/	/	/
Cc1cc(C)n2nc(-c3cccc(Br)c3)cc2n1	11	0	85*	-11	33	-3	90*	-3
CCOc1ccc(S(=O)(=O)N2CCN(CN3C(=O)CC4(CCCC4)C3=O)CC2)cc1	-2	-1	-9	-23	1	-9	/	/
CN(CCO)c1cc(NCCCN2CCC(Cc3ccccc3)CC2)c2nonc2c1[N+](=O)[O-]	13	-1	85*	-30	-19	-10	63*	47*
CN(CCO)c1cc(N2CCCCC2)c2nonc2c1[N+](=O)[O-]	8	0	47	-7	-5	-6	/	/
